According to ChEMBL document CHEMBL3588831, “Synthesis and in Vivo Evaluation of [123I]Melanin-Targeted Agents” (J Med Chem, 2015):

Key:
Liver [1] = test: Biodistribution in liver of C57BL/6J mouse bearing mouse B16F0 cells at 0.37 to 1.85 MBq, iv after 1 hr by gamma counting method; type: ADME, organism-based; conditions: in vivo
Method in brief: (§1)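 Female C57BL/6J mice (5−6 weeks), s.c. inoculated on left flank with 3 × 10^5 B16F0 cells in Ca2+/Mg2+-free PBS, used 11 days later (tumors 2−12 mm). Radiotracer given via tail vein in 100 μL (~0.37 MBq for 1−24 h, 1.85 MBq for 48 h). Organs dissected, weighed, γ-counted, decay corrected. Expressed as % ID/g against injected-dose dilutions. Mean ± SEM, n = 5.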

Kidney [2] = test: Biodistribution in kidney of C57BL/6J mouse bearing mouse B16F0 cells at 0.37 to 1.85 MBq, iv after 16 hrs by gamma counting method; type: ADME, organism-based; conditions: in vivo; method in brief: as §1
Mus musculus [3] = test: Biodistribution in eyes of C57BL/6J mouse bearing mouse B16F0 cells at 0.37 to 1.85 MBq, iv after 16 hrs by gamma counting method; type: ADME, organism-based, Eye; conditions: in vivo; method in brief: as §1
[4] = Stability in urine of C57BL/6J mouse bearing mouse B16F0 cells assessed as drug degradation at 0.37 to 1.85 MBq, iv after 24 hrs by radio-HPLC and radio-TLC method; type: ADME, organism-based; conditions: in vivo, in the assay text read “20 MBq” for “0.37 to 1.85 MBq”
Method in brief: (§2)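 Tumor-bearing C57BL/6J mice were sampled 3 and 24 h after i.v. tracer. Tissue was sonicated in CH3CN/water (3:2) with cold iodo standard and KI, then centrifuged. Urine was diluted and spiked; plasma was spiked, with CH3CN precipitation for TLC. Intact fraction came from silica radio-TLC (spot matching standard Rf) and radio-HPLC with precolumn/C18 column switching.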

Kidney [5] = test: Biodistribution in kidney of C57BL/6J mouse bearing mouse B16F0 cells at 0.37 to 1.85 MBq, iv after 24 hrs by gamma counting method; type: ADME, organism-based; conditions: in vivo; method in brief: as §1
Mus musculus [6] = test: Whole body clearance in C57BL/6J mouse bearing mouse B16F0 cells at 0.37 to 1.85 MBq, iv after 16 hrs by gamma counting method; type: ADME, organism-based; conditions: in vivo
Brain = test: Drug distribution in brain of C57BL/6J mouse bearing mouse B16F0 cells at 18 to 20 MBq, iv measured over 72 hrs by SPECT imaging study; type: ADME, organism-based; conditions: in vivo
Method in brief: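 Female C57BL/6J mice bearing s.c. B16F0 tumors (11 days growth) received 18−20 MBq in 100 μL via lateral tail vein (n = 3). Isoflurane anesthesia (5% induction, 2−2.5% maintenance) on a 37 °C heating pad. Planar γ-camera imaging at 10−60 min (5 min frames), 3 and 6 h, 24, 48 and 72 h. Radioactivity localization assessed visually.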

Spleen [7] = test: Biodistribution in spleen of C57BL/6J mouse bearing mouse B16F0 cells at 0.37 to 1.85 MBq, iv after 3 hrs by gamma counting method; type: ADME, organism-based; conditions: in vivo; method in brief: as §1
[8] = Stability in eyes of C57BL/6J mouse bearing mouse B16F0 cells assessed as intact parent compound level at 0.37 to 1.85 MBq, iv after 3 hrs by radio-HPLC and radio-TLC method; type: ADME, organism-based, Eye; conditions: in the assay text read “20 MBq” for “0.37 to 1.85 MBq”, read-out: Stability; method in brief: as §2
Mus musculus [9] = test: Biodistribution in eyes of C57BL/6J mouse bearing mouse B16F0 cells at 0.37 to 1.85 MBq, iv after 24 hrs by gamma counting method; type: ADME, organism-based, Eye; conditions: in vivo; method in brief: as §1
Kidney [10] = test: Biodistribution in kidney of C57BL/6J mouse bearing mouse B16F0 cells at 0.37 to 1.85 MBq, iv after 48 hrs by gamma counting method; type: ADME, organism-based; conditions: in vivo; method in brief: as §1
Mus musculus [11] = test: Biodistribution in tumor of C57BL/6J mouse bearing mouse B16F0 cells at 0.37 to 1.85 MBq, iv after 24 hrs by gamma counting method; type: ADME, organism-based; conditions: in vivo; method in brief: as §1
[12] = Ratio of AUC in tumor to thyroid gland of C57BL/6J mouse bearing mouse B16F0 cells at 0.37 to 1.85 MBq, iv by gamma counting method; type: ADME, organism-based; conditions: in vivo
Method in brief: (§3)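 Biodistribution in B16F0-bearing C57BL/6J mice given i.v. tail-vein tracer (~0.37 MBq for 1–24 h, 1.85 MBq for 48 h). Sacrifice at 1, 3, 6, 16, 24 and 48 h, then organs dissected, weighed and γ-counted as decay-corrected % ID/g. Tumor AUC divided by each organ AUC; mean of ratios ± SEM, n = 5.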

Mus musculus [13] = test: Biodistribution in tumor of C57BL/6J mouse bearing mouse B16F0 cells at 0.37 to 1.85 MBq, iv after 3 hrs by gamma counting method; type: ADME, organism-based; conditions: in vivo; method in brief: as §1
Mus musculus [14] = test: Biodistribution in large gastrointestinal tract of C57BL/6J mouse bearing mouse B16F0 cells at 0.37 to 1.85 MBq, iv after 48 hrs by gamma counting method; type: ADME, organism-based; conditions: in vivo; method in brief: as §1
Kidney [15] = test: Biodistribution in kidney of C57BL/6J mouse bearing mouse B16F0 cells at 0.37 to 1.85 MBq, iv after 3 hrs by gamma counting method; type: ADME, organism-based; conditions: in vivo; method in brief: as §1
Spleen [16] = test: Biodistribution in spleen of C57BL/6J mouse bearing mouse B16F0 cells at 0.37 to 1.85 MBq, iv after 6 hrs by gamma counting method; type: ADME, organism-based; conditions: in vivo; method in brief: as §1
Mus musculus [17] = test: Biodistribution in large gastrointestinal tract of C57BL/6J mouse bearing mouse B16F0 cells at 0.37 to 1.85 MBq, iv after 3 hrs by gamma counting method; type: ADME, organism-based, Large intestine; conditions: in vivo; method in brief: as §1
Spleen [18] = test: Biodistribution in spleen of C57BL/6J mouse bearing mouse B16F0 cells at 0.37 to 1.85 MBq, iv after 1 hr by gamma counting method; type: ADME, organism-based; conditions: in vivo; method in brief: as §1
Liver [19] = test: Biodistribution in liver of C57BL/6J mouse bearing mouse B16F0 cells at 0.37 to 1.85 MBq, iv after 24 hrs by gamma counting method; type: ADME, organism-based; conditions: in vivo; method in brief: as §1
[20] = Ratio of AUC in tumor to bone of C57BL/6J mouse bearing mouse B16F0 cells at 0.37 to 1.85 MBq, iv by gamma counting method; type: ADME, organism-based; conditions: in vivo; method in brief: as §3
Kidney [21] = test: Biodistribution in kidney of C57BL/6J mouse bearing mouse B16F0 cells at 0.37 to 1.85 MBq, iv after 6 hrs by gamma counting method; type: ADME, organism-based; conditions: in vivo; method in brief: as §1
Mus musculus [22] = test: Biodistribution in thyroid gland of C57BL/6J mouse bearing mouse B16F0 cells at 0.37 to 1.85 MBq, iv after 1 hr by gamma counting method; type: ADME, organism-based; conditions: in vivo; method in brief: as §1
Mus musculus [23] = test: Biodistribution in thyroid gland of C57BL/6J mouse bearing mouse B16F0 cells at 0.37 to 1.85 MBq, iv after 48 hrs by gamma counting method; type: ADME, organism-based; conditions: in vivo; method in brief: as §1
[24] = Stability in eyes of C57BL/6J mouse bearing mouse B16F0 cells assessed as intact parent compound level at 0.37 to 1.85 MBq, iv after 24 hrs by radio-HPLC and radio-TLC method; type: ADME, organism-based, Eye; conditions: in the assay text read “20 MBq” for “0.37 to 1.85 MBq”, read-out: Stability; method in brief: as §2
Mus musculus [25] = test: Biodistribution in small gastrointestinal tract of C57BL/6J mouse bearing mouse B16F0 cells at 0.37 to 1.85 MBq, iv after 48 hrs by gamma counting method; type: ADME, organism-based; conditions: in vivo; method in brief: as §1
Mus musculus [26] = test: Biodistribution in eyes of C57BL/6J mouse bearing mouse B16F0 cells at 0.37 to 1.85 MBq, iv after 3 hrs by gamma counting method; type: ADME, organism-based, Eye; conditions: in vivo; method in brief: as §1
Spleen [27] = test: Biodistribution in spleen of C57BL/6J mouse bearing mouse B16F0 cells at 0.37 to 1.85 MBq, iv after 16 hrs by gamma counting method; type: ADME, organism-based; conditions: in vivo; method in brief: as §1

| SMILES | Drug uptake (Liver [1]) [% ID/g] | Drug uptake (Kidney [2]) [% ID/g] | Drug uptake (Mus musculus [3]) [% ID/g] | Stability [4] | Drug uptake (Kidney [5]) [% ID/g] | CL (Mus musculus [6]) [%] | Drug uptake (Brain) | Drug uptake (Spleen [7]) [% ID/g] | remaining at 3 h [8] [%] | Drug uptake (Mus musculus [9]) [% ID/g] | Drug uptake (Kidney [10]) [% ID/g] | Drug uptake (Mus musculus [11]) [% ID/g] | Ratio [12] | Drug uptake (Mus musculus [13]) [% ID/g] | Drug uptake (Mus musculus [14]) [% ID/g] | Drug uptake (Kidney [15]) [% ID/g] | Drug uptake (Spleen [16]) [% ID/g] | Drug uptake (Mus musculus [17]) [% ID/g] | Drug uptake (Spleen [18]) [% ID/g] | Drug uptake (Liver [19]) [% ID/g] | further results |
| --- | --- | --- | --- | --- | --- | --- | --- | --- | --- | --- | --- | --- | --- | --- | --- | --- | --- | --- | --- | --- | --- |
| O=C(c1ccc2c(n1)NCCC2)N1CCN(Cc2ccc([123I])cc2)CC1 | 19.5 | 1.2 | 28.6 | Unstable | 1 | > 98 | Not Active | 2 | 60 | 30.8 | 0.4 | 12.9 | 7.2 | 32.1 | 0.2 | 9 | 1 | 59.6 | 3.5 | 0.8 | Ratio [20]: 65.5; Drug uptake (Kidney [21]): 10 % ID/g; Drug uptake (Mus musculus [22]): 5.1 % ID/g; Drug uptake (Mus musculus [23]): 2.1 % ID/g; remaining at 24 h [24]: 35%; Drug uptake (Mus musculus [25]): 0.1 % ID/g; Drug uptake (Mus musculus [26]): 56.4 % ID/g; Drug uptake (Spleen [27]): 0.3 % ID/g |
| O=C(c1ccc2cccnc2n1)N1CCN(Cc2ccc([123I])cc2)CC1 | 15.9 | 1.6 | 32.9 | Unstable | 1.4 | > 98 | Not Active | 2.3 | 60 | 35.1 | 0.5 | 14.4 | 5 | 20 | 0.3 | 6.2 | 2.1 | 11.9 | 2.6 | 1.8 | Ratio [20]: 44; Drug uptake (Kidney [21]): 5.2 % ID/g; Drug uptake (Mus musculus [22]): 2.3 % ID/g; Drug uptake (Mus musculus [23]): 5.3 % ID/g; remaining at 24 h [24]: 35%; Drug uptake (Mus musculus [25]): 0.2 % ID/g; Drug uptake (Mus musculus [26]): 36 % ID/g; Drug uptake (Spleen [27]): 0.8 % ID/g |
| O=C(CN1Cc2ccccc2C1=O)N1C[C@H]2CN(Cc3ccc([123I])cc3)C[C@H]2C1 | 12.3 | 1 | 22.1 | Unstable | 0.5 | > 98 | Not Active | 0.5 | 90 | 18.4 | 0.2 | 7.8 | 6 | 10.8 | 0.1 | 8.4 | 0.4 | 21.4 | 0.2 | 0.4 | Ratio [20]: 25; Drug uptake (Kidney [21]): 4.1 % ID/g; Drug uptake (Mus musculus [22]): 1.9 % ID/g; Drug uptake (Mus musculus [23]): 3.4 % ID/g; remaining at 24 h [24]: 80%; Drug uptake (Mus musculus [25]): 0.1 % ID/g; Drug uptake (Mus musculus [26]): 18.5 % ID/g; Drug uptake (Spleen [27]): 0.2 % ID/g |
| O=C(CN1Cc2ccccc2C1=O)NC1CCN(Cc2ccc([123I])cc2)CC1 | 41.8 | 1.8 | 40.4 | Unstable | 1.9 | > 98 | Not Active | 7.6 | 90 | 41.4 | 0.3 | 15.2 | 5.8 | 11.6 | 0.6 | 7.4 | 3.6 | 10.9 | 9.6 | 7.8 | Ratio [20]: 65.8; Drug uptake (Kidney [21]): 5 % ID/g; Drug uptake (Mus musculus [22]): 3.4 % ID/g; Drug uptake (Mus musculus [23]): 2.4 % ID/g; remaining at 24 h [24]: 80%; Drug uptake (Mus musculus [25]): 0.3 % ID/g; Drug uptake (Mus musculus [26]): 20.8 % ID/g; Drug uptake (Spleen [27]): 1.3 % ID/g |
